From ChEMBL document CHEMBL1137566 (J Med Chem, 2007) come the findings set out here.

The nature of data set [1]: (§1) Oral bioavailability in dog at 0.2 mg/kg, po. The format is ADME, organism-based, Canis lupus familiaris. Particulars: in vivo. The essentials: (§2)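 Dog pharmacokinetics from cassette (N-in-one) dosing of compounds as TFA salts: 0.4 mg/kg iv and 0.2 mg/kg po, n = 2 animals.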
Data set [2] deals with Coagulation factor X (Homo sapiens, UniProt P00742). The experiment in a line: Binding affinity to human F10a.
The target in another data set is Prothrombin (Homo sapiens, UniProt P00734). The experiment in a line: Inhibition of human thrombin.
Data set [3] can be described thus: Clearance in dog at 0.4 mg/kg, iv and 0.2 mg/kg, po. Format: ADME, organism-based, Canis lupus familiaris. Particulars: in vivo. The essentials: as §2
Data set [4] is described as follows: Volume of distribution at steady state in dog at 0.4 mg/kg, iv and 0.2 mg/kg, po. The format is ADME, organism-based, Canis lupus familiaris. The conditions noted are these: in vivo, read-out: Vdss. The essentials:
as §2

The nature of data set [5]: Apparent permeability across Caco-2 cells. The format is ADME, cell-based. Particulars: human. A general note: Caco-2 cells form a polarised layer with tight junctions and transporters.
Data set [6] is described as follows: Half life in dog at 0.2 mg/kg, po. Format: ADME, organism-based, Canis lupus familiaris. Also noted: dose 0.2 mg/kg, route oral. The conditions noted are these: in vivo. In a few lines:
as §2

Data set [7] deals with T1, Coagulation factor X (Oryctolagus cuniculus, UniProt O19045).
T1 sequence (O19045 whole entry): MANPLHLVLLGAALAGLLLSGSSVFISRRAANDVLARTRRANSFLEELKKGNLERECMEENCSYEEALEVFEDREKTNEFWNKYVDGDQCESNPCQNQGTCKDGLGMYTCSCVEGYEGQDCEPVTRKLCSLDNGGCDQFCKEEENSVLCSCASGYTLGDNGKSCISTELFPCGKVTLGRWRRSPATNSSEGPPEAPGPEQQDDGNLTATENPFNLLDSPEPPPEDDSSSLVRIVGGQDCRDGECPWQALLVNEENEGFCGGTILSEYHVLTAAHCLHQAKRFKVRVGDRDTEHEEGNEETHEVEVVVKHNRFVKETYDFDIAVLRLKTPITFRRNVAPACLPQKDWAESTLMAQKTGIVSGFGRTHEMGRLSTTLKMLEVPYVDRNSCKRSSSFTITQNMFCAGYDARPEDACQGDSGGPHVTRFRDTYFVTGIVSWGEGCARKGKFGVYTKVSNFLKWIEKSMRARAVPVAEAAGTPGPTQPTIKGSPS
The experiment in a line: Binding affinity to rabbit F10a.

A further data set is filed under the species Oryctolagus cuniculus. As to the kind of experiment: Inhibition of thrombus formation in rabbit arteriovenous shunt thrombosis model. Format: functional, organism-based.
Data set [8] in a line: Protein binding in human serum by equilibrium dialysis. Format: ADME, cell-free. The conditions noted are these: read-out: PB (converted). For orientation: Equilibrium dialysis compares concentrations on both sides of a semipermeable membrane.
Data set [9] in a line: Half life in human liver microsomes. The format is ADME, Microsome.
Data set [10] can be described thus: Aqueos solubility in saline. Format: ADME.
In the next data set the test system is Canis familiaris. The description is as §1. The format is ADME, organism-based, Canis lupus familiaris. Particulars: in vivo. The essentials:
as §2

pIC50, pKi: −log10 of the molar value. In brackets after ≈: the same amount, converted by molar mass.

Coagulation factor X (Homo sapiens, UniProt P00742), sequence (P00742 41-179 limits assumed): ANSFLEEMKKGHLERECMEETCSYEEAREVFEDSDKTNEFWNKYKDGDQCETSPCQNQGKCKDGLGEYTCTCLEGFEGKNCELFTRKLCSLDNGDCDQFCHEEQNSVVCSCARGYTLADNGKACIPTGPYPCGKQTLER
Coagulation factor X (Homo sapiens, UniProt P00742), sequence (P00742 235-488 limits assumed): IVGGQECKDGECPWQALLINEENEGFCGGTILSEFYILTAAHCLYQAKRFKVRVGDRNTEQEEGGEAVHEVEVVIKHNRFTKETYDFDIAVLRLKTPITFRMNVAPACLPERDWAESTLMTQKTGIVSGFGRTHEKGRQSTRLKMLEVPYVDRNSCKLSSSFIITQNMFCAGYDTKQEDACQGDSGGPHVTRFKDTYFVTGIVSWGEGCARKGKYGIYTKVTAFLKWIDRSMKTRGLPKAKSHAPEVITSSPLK

Compound `COc1ccc(-n2nc(C(N)=O)c3c2C(=O)N(c2ccc(N(C)C(C)=O)cc2)CC3)cc1` yielded a bioavailability in [1] of 56%. Besides, the pKi at Coagulation factor X [2] was 9.21; at Prothrombin, 5.60; at Coagulation factor X [7], 8.59. For the same compound, the clearance in data set [3] is 46.7 mL/min/kg. Moreover, in data set [4], the Vd was 1.7 L/kg. Also, in data set [5], the Papp is 2.5 ×10⁻⁶ cm/s. The half-life in [6] was 0.7 h.
Turning to `Nc1noc2ccc(-n3nc(C(F)(F)F)c4c3C(=O)N(c3ccc(-c5ccccc5CN5CC[C@@H](O)C5)cc3)CC4)cc12`, the clearance in [3] was 5.83 mL/min/kg. The pIC50 in the data set filed under Oryctolagus cuniculus was 6.85. For the same compound, the fraction unbound in data set [8] was 0.03. Further, the Vd in [4] is 1.6 L/kg. The half-life in data set [6] is 5.1 h; in [9] it was 0.7 h.
`COc1ccc(-n2nc(C(N)=O)c3c2C(=O)N(c2ccc(N4CCCCC4=O)cc2)CC3)cc1` [APIXABAN]: in data set [1], the bioavailability amounted to 58%. Moreover, the clearance in [3] is 0.333 mL/min/kg. The compound further gave a pIC50 in the data set listed under Oryctolagus cuniculus of 6.48. The solubility in data set [10] stood at 50 µg/mL (≈ 109 µM). Further, the Vd in data set [4] stood at 0.2 L/kg. In data set [6], this compound had a half-life of 5.8 h. For the same compound, the pKi on Coagulation factor X [7] is 9.77.
Take `CN(C)Cc1nccn1-c1ccc(NC(=O)c2cc(C(F)(F)F)nn2-c2ccc3onc(N)c3c2)c(F)c1` [RAZAXABAN]: the F in the data set on Canis familiaris is given as 84%. For the same compound, the fraction unbound in data set [8] is 0.09. In [4], the Vd is 3.4 L/kg. The half-life in data set [6] was 5.3 h; in data set [9], 0.633 h.

In general, bioavailability refers to dose-corrected exposure relative to a reference, in per cent. Read a high bioavailability as good availability. One may read the pKi as the negative decadic logarithm of the Ki, by convention in mol/L. A low value points to a large Ki. By Papp is commonly meant a coefficient for how fast a substance crosses the barrier. As usually defined, the half-life is the time in which the quantity being followed falls by half. A high value points to slow loss. Broadly, the pIC50 is the negative decadic logarithm of the IC50, by convention in mol/L. Lower therefore signals a large IC50. A word on the solubility: it is the concentration that dissolves in the medium under given conditions.
